Calls of active or inactive are those of the source. The calls are words filed in the database; no cut-off is given here.
Columns and labels:
[1] = biological target: T1, Casein kinase I isoform alpha/delta (Homo sapiens) (UniProt P48730+P48729); test: Inhibition of CK1alpha/CK1delta in human U2OS cells co-expressing Bmal1-dLuc assessed as modulation circadian clock by measuring drug level causing 5 hrs circadian period lengthening measured every 100 mins by luminescence assay; type: cell-based
Procedure, shortened: (§1)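 Bmal1-dLuc U2OS cells seeded at 2000 per well and grown 2 days in DMEM/10% FBS. Explant medium with 1 mM luciferin, 10 mM HEPES and 2% B27 (pH 7.2) added, with compounds at 8 μM to 1 nM (3-fold dilutions, final 0.7% DMSO). Luminescence read every 100 min. Period obtained by curve fitting, excluding the first 20 h. Value is the concentration giving the stated lengthening; mean of at least two independent determinations.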

[2] = biological target: T1, Casein kinase I isoform alpha/delta (Homo sapiens); test: Inhibition of CK1alpha/CK1delta in human U2OS cells co-expressing Bmal1-dLuc assessed as modulation circadian clock by measuring drug level causing 1 hr circadian period lengthening measured every 100 mins by luminescence assay; type: cell-based; procedure, shortened: as §1
[3] = biological target: T2, Casein kinase I isoform alpha (Homo sapiens, UniProt P48729); test: Inhibition of recombinant full length human GST-tagged CK1apha expressed in baculovirus at 5 uM using peptide as substrate after 3 hrs by kinase-glo luminescent assay
Target sequence in this assay (P48729 2-337 limits assumed): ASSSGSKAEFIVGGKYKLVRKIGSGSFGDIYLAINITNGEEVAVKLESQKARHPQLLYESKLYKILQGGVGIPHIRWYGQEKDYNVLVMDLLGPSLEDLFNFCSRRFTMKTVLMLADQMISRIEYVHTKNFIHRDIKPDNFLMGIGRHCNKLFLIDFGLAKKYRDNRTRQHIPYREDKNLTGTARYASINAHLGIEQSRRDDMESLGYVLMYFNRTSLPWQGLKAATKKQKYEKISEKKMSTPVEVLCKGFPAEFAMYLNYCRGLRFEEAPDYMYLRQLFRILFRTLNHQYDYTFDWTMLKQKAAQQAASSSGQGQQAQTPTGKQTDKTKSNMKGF

[4] = biological target: T3, Casein kinase I isoform delta (Homo sapiens, UniProt P48730); test: Inhibition of recombinant N-terminal human GST-tagged CK1delta (1 to 294 residues) expressed in Escherichia coli using RKKKAEpSVASLTSQCSYSS peptide as substrate after 3 hrs by kinase-glo luminescent assay relative to control
Procedure, shortened: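 CKI buffer: 40 mM Tris, 10 mM MgCl2, 0.5 mM DTT, 0.1 mg/mL BSA, pH 7.5. Compound added first (final 5% DMSO), then ATP to a final 5 μM. Incubated 30 °C for 3 h; remaining ATP read by Kinase-Glo luminescence.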
Target sequence in this assay (P48730 whole entry, the tested form may be a part, canonical isoform): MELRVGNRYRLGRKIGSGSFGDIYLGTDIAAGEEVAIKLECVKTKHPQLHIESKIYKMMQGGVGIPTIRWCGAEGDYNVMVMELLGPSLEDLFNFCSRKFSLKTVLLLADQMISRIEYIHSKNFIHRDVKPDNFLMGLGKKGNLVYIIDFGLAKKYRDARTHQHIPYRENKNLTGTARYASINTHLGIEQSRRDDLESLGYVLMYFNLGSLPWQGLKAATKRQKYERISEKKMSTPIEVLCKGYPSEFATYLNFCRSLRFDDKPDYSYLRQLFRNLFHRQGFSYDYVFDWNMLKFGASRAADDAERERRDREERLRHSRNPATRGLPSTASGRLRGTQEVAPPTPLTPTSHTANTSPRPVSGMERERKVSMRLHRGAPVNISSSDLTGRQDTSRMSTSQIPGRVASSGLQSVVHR

[5] = test system: Mus musculus; test: Modulation of circadian rhythms in C57BL/6J mouse assessed as lengthening of time period of circadian behavior at 1 mM administered via infusion using osmotic pump by passive infrared sensor analysis; type: functional
Procedure, shortened: (§2)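 Male C57BL/6J mice, 8 weeks old, entrained to 12 h light:12 h dark and then released into constant darkness. Drug infused continuously into the lateral ventricle by osmotic mini-pump via a stereotaxic cannula (0.2 mm anterior, 1.4 mm lateral, 2.2 mm deep). Artificial cerebrospinal fluid infusion served as control, with buffer infusion afterwards. Movement recorded each minute by passive infrared sensor to derive period.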

[6] = biological target: T3, Casein kinase I isoform delta; test: Inhibition of recombinant N-terminal human GST-tagged CK1delta (1 to 294 residues) expressed in Escherichia coli at 5 uM using RKKKAEpSVASLTSQCSYSS peptide as substrate after 3 hrs by kinase-glo luminescent assay relative to control
Target sequence in this assay (P48730 whole entry, looked up, the tested form may be a part, canonical isoform): as the sequence (P48730 whole entry, the tested form may be a part, canonical isoform) above

[7] = test system: Mus musculus; test: Modulation of circadian rhythms in C57BL/6J mouse assessed as lengthening of time period of circadian behavior at 3 mM administered via infusion using osmotic pump by passive infrared sensor analysis; type: functional; procedure, shortened: as §2
[8] = test system: Mus musculus; test: Modulation of circadian rhythms in C57BL/6J mouse assessed as lengthening of time period of circadian behavior at 15 mM administered via infusion using osmotic pump by passive infrared sensor analysis; type: functional; procedure, shortened: as §2
[9] = biological target: T4, Mitogen-activated protein kinase 1 (Homo sapiens, UniProt P28482); test: Inhibition of N-terminal GST-tagged recombinant full-length human MAPK1 expressed in Escherichia coli using MBP1 as substrate after 3 hrs by kinase-glo luminescent assay relative to control
Procedure, shortened: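 MAPK1 assayed as ERK2 at 1.5 ng/μL with 0.8 μg/μL MBP. ERK buffer: 50 mM Tris, 10 mM MgCl2, 0.5 mM DTT, 1 mM EGTA, pH 7.5. Compound at final 5% DMSO, then ATP (final 5 μM). Incubated 3 h at 30 °C; Kinase-Glo luminescence.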

[10] = biological target: CDK7/Cyclin H/MNAT1 (Homo sapiens, UniProt P50613); test: Inhibition of recombinant full length C-terminal human His-tagged CDK7/cyclin H/N-terminal MAT1 expressed in baculovirus expression system using Cdk7/9 peptide as substrate after 3 hrs by kinase-glo luminescent assay relative to control
Procedure, shortened: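 CDK7 used at 5 ng/μL with 100 μM Cdk7/9 peptide substrate in CKI buffer (40 mM Tris, 10 mM MgCl2, 0.5 mM DTT, 0.1 mg/mL BSA, pH 7.5). ATP start at final 5 μM, 30 °C for 3 h, Kinase-Glo luminescence read-out.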

[11] = biological target: T4, Mitogen-activated protein kinase 1; test: Inhibition of N-terminal GST-tagged recombinant full-length human MAPK1 expressed in Escherichia coli at 5 uM using MBP as substrate after 3 hrs by kinase-glo luminescent assay relative to control
[12] = biological target: T5, Cyclin-dependent kinase 2 (Homo sapiens, UniProt P24941); test: Inhibition of CDK2 (unknown origin) at 5 uM after 3 hrs by kinase-glo luminescent assay relative to control
[13] = biological target: T2, Casein kinase I isoform alpha; test: Inhibition of recombinant full length human GST-tagged CK1apha expressed in baculovirus using peptide as substrate after 3 hrs by kinase-glo luminescent assay
Procedure, shortened: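 Reaction held 1 ng/μL CKIα and 50 μM CKI peptide substrate in CKI buffer (40 mM Tris, 10 mM MgCl2, 0.5 mM DTT, 0.1 mg/mL BSA, pH 7.5). Final 5% DMSO from compound. Started with ATP (final 5 μM). Ran 3 h at 30 °C, then Kinase-Glo reagent added and luminescence recorded.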
Target sequence in this assay (P48729 whole entry, the tested form may be a part, canonical isoform): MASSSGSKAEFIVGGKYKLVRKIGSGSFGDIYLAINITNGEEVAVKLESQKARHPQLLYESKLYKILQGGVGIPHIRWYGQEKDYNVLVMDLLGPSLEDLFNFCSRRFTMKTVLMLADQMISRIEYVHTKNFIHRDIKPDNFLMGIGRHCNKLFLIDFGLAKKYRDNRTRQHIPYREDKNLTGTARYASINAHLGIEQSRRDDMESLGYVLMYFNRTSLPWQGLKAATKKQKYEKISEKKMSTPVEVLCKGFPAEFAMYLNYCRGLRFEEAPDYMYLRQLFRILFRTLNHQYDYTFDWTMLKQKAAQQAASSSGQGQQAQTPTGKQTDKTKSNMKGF

[14] = biological target: CDK7/Cyclin H/MNAT1 (Homo sapiens) (UniProt P51946+P50613+P51948); test: Inhibition of recombinant full length C-terminal human His-tagged CDK7/cyclin H/N-terminal MAT1 expressed in baculovirus expression system at 5 uM using Cdk7/9 peptide as substrate after 3 hrs by kinase-glo luminescent assay relative to control
[15] = biological target: T5, Cyclin-dependent kinase 2; test: Inhibition of CDK2 (unknown origin) after 3 hrs by kinase-glo luminescent assay relative to control
[16] = test system: Mus musculus; test: Modulation of circadian rhythms in C57BL/6J mouse assessed as lengthening of time period of circadian behavior at 5 mM administered via infusion using osmotic pump by passive infrared sensor analysis; type: functional; procedure, shortened: as §2
[17] = biological target: Dual specificity protein kinase CLK2 (Homo sapiens) (UniProt P49760); test: Inhibition of CLK2 (unknown origin) at 5 uM relative to control
[18] = biological target: SRSF protein kinase 1 (Homo sapiens) (UniProt Q96SB4); test: Inhibition of SRPK1 (unknown origin) at 5 uM relative to control
[19] = biological target: Cyclin-dependent kinase 6 (Homo sapiens) (UniProt Q00534); test: Inhibition of CDK6 (unknown origin) at 5 uM relative to control
[20] = biological target: Casein kinase I isoform epsilon (Homo sapiens) (UniProt P49674); test: Inhibition of CK1epsilon (unknown origin) at 5 uM relative to control
[21] = biological target: SRSF protein kinase 2 (Homo sapiens) (UniProt P78362); test: Inhibition of SRPK2 (unknown origin) at 5 uM relative to control
[22] = biological target: T3, Casein kinase I isoform delta; test: Inhibition of CK1delta (unknown origin) at 5 uM relative to control
Target sequence in this assay (P48730 whole entry, looked up, the tested form may be a part, canonical isoform): as the sequence (P48730 whole entry, the tested form may be a part, canonical isoform) above

[23] = biological target: Cyclin-dependent kinase 7 (Homo sapiens) (UniProt P50613); test: Inhibition of CDK7 (unknown origin) at 5 uM relative to control
[24] = biological target: T2, Casein kinase I isoform alpha; test: Inhibition of CK1apha (unknown origin) at 5 uM relative to control
Target sequence in this assay (P48729 2-337 limits assumed): as the sequence (P48729 2-337 limits assumed) above

[25] = test system: Mus musculus; test: Reversible modulation of circadian rhythms in C57BL/6J mouse assessed as lengthening of time period of circadian behavior at 5 mM administered via infusion using osmotic pump followed buffer infusion by passive infrared sensor analysis; type: functional, organism-based; procedure, shortened: as §2
[26] = biological target: T6, Casein kinase I isoform alpha-like (Homo sapiens) (UniProt Q8N752); test: Inhibition of CK1alpha-like protein (unknown origin) at 5 uM relative to control
T6 sequence (whole entry): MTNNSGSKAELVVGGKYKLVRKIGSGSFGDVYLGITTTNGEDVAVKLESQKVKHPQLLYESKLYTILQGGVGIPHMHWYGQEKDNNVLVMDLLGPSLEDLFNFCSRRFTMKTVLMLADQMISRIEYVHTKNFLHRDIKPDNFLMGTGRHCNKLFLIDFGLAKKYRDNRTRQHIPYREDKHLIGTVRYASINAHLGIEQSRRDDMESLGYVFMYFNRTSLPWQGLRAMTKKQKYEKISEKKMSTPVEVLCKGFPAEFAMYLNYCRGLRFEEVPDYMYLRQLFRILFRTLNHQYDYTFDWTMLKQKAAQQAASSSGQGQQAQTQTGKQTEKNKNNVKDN

T4 sequence (P28482 whole entry): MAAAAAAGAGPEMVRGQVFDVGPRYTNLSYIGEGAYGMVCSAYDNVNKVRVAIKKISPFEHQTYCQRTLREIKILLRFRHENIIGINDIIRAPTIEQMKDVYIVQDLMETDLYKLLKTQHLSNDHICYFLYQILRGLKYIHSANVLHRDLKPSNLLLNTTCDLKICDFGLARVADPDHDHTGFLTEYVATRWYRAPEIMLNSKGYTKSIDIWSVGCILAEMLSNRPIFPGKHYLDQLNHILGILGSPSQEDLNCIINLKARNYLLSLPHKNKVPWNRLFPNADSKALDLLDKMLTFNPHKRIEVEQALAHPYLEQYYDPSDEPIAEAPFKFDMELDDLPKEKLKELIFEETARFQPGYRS
T1 sequence (P48729 whole entry, looked up, canonical isoform): as the sequence (P48729 whole entry, the tested form may be a part, canonical isoform) above
T1 sequence (P48730 whole entry, looked up, canonical isoform): as the sequence (P48730 whole entry, the tested form may be a part, canonical isoform) above
Chain of CDK7/Cyclin H/MNAT1 (P51946 whole entry): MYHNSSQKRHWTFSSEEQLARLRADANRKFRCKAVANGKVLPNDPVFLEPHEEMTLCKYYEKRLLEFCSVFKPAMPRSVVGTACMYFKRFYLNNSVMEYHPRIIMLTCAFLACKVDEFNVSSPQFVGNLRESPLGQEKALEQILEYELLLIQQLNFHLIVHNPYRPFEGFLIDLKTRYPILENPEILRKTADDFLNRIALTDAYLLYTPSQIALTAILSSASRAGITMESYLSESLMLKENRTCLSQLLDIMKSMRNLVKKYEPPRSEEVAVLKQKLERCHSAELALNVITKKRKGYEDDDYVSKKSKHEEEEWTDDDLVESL
Chain of CDK7/Cyclin H/MNAT1 (P50613 whole entry): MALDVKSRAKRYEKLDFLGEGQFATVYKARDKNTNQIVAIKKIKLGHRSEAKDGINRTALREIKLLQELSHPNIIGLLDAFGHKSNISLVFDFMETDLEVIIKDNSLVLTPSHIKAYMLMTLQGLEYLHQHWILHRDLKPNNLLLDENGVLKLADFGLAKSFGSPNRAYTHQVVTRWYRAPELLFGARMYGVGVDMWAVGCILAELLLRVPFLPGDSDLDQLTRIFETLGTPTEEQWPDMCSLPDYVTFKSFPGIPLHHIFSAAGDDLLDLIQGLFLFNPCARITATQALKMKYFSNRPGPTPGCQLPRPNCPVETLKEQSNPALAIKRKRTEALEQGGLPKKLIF
Chain of CDK7/Cyclin H/MNAT1 (P51948 whole entry, further chain): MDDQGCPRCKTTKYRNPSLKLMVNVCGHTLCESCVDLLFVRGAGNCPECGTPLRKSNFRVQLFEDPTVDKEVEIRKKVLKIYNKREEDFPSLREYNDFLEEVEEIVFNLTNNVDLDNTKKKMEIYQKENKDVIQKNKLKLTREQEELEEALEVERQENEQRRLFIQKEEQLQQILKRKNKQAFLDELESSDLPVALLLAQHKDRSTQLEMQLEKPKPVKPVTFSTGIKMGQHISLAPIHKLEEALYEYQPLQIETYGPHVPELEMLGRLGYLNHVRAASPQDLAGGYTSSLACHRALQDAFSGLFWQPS
Chain of Cyclin-dependent kinase 7 (Homo sapiens) (P50613 whole entry, canonical isoform): as the sequence (P50613 whole entry) above
Chain of Casein kinase I isoform epsilon (Homo sapiens) (P49674 whole entry, looked up, canonical isoform): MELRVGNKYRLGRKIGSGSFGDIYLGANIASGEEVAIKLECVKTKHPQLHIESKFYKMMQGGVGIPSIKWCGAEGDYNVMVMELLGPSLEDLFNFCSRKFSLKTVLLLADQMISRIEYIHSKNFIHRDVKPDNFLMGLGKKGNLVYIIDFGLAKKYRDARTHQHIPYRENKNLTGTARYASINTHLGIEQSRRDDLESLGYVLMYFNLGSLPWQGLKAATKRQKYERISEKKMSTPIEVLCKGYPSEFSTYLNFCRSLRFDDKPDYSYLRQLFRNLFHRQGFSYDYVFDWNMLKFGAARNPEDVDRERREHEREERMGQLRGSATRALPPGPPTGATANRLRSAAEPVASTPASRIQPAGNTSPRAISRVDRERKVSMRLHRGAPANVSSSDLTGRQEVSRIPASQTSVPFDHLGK
Chain of Cyclin-dependent kinase 6 (Homo sapiens) (Q00534 whole entry, canonical isoform): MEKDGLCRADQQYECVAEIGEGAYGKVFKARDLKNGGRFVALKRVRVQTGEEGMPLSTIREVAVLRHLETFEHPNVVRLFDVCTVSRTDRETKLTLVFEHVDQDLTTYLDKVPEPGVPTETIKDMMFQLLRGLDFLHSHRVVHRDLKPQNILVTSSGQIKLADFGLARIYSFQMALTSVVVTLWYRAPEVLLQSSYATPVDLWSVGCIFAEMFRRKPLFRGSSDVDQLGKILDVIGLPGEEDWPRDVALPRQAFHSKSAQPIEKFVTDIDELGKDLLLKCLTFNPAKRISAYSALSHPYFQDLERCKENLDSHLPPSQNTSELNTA

SMILES | EC [1] | EC [2] | further results
CC(C)n1cnc2c(NCc3cccc(C(F)(F)F)c3)nc(N3CCC(O)CC3)nc21 | 10.4 µM | 1.98 µM | 
CC(C)Oc1nc(NCc2cccc(C(F)(F)F)c2)c2ncn(C(C)C)c2n1 | 2.75 µM | 0.39 µM | 
CC(C)n1cnc2c(NCc3cccc(C(F)(F)F)c3)nc(NCc3ccccc3)nc21 | inactive | inactive | 
CC[C@H](CO)Nc1nc(NCc2ccccc2)c2ncn(C(C)C)c2n1 | 9 µM | 0.96 µM | 
CC(C1CC1)n1cnc2c(NCc3cccc(C(F)(F)F)c3)ncnc21 (centres undefined) | 0.9 µM | 0.09 µM | 
COCC1CCCN1c1nc(NCc2cccc(C(F)(F)F)c2)c2ncn(C(C)C)c2n1 (centres undefined) | inactive | inactive | 
CC(C1CC1)n1cnc2c(N(C)Cc3cccc(C(F)(F)F)c3)nc(NCCN(C)C)nc21 (centres undefined) | inactive | inactive | 
COc1nc(NCc2cccc(C(F)(F)F)c2)c2ncn(C(C)C)c2n1 | 2.39 µM | 0.32 µM | 
CC[C@H](CO)Nc1nc(NCc2cccc(C(F)(F)F)c2)c2ncn(C(C)C)c2n1 | 3.76 µM | 0.38 µM | 
CCCCOc1nc(NCc2cccc(C(F)(F)F)c2)c2ncn(C(C)C)c2n1 | 23.4 µM | 6.39 µM | 
CC(C)n1cnc2c(NCc3cccc(C(F)(F)F)c3)nc(NCCN(C)C)nc21 | 0.9 µM | 0.09 µM | 
CC(C)n1cnc2c(NCc3cccc(C(F)(F)F)c3)nc(NC3CC3)nc21 | 3.04 µM | 1.62 µM | 
CC(C)n1cnc2c(NCc3cccc(C(F)(F)F)c3)ncnc21 | 3.4 µM | 0.39 µM | inhibition [3]: > 30%; IC50 [4]: 12 µM; Time [5]: 0.05 h; inhibition [6]: > 30%; Time [7]: 0.1 h; Time [8]: 0.15 h; IC50 [9]: 59 µM; IC50 [10]: 32 µM; inhibition [11]: > 30%; inhibition [12]: > 30%; IC50 [13]: 12 µM; inhibition [14]: > 30%; IC50 [15]: 13 µM; Time [16]: 0.1 h
CC(C)n1cnc2c(NCc3cccc(C(F)(F)F)c3)nc(NCCN3CCOCC3)nc21 | 9.33 µM | 1.65 µM | 
CC(=O)N1CCN(c2nc(NCc3cccc(C(F)(F)F)c3)c3ncn(C(C)C)c3n2)CC1 | 5.7 µM | 1.03 µM | 
CC(C)n1cnc2c(NCc3cccc(C(F)(F)F)c3)nc(N3CCN(C)CC3)nc21 | 3.66 µM | 0.9 µM | 
CC(C)n1cnc2c(NCc3cccc(C(F)(F)F)c3)nc(N3CCCN(C)CC3)nc21 | 5.8 µM | 0.68 µM | 
CC(C1CC1)n1cnc2c(NCc3cccc(C(F)(F)F)c3)nc(NCCN(C)C)nc21 (centres undefined) | 0.32 µM | 0.022 µM | inhibition [3]: Active; IC50 [4]: 3.6 µM; inhibition [6]: Active; inhibition [17]: Active; inhibition [18]: Active; Time [8]: 0.15 h; IC50 [9]: 850 µM; IC50 [10]: 2.4 µM; inhibition [19]: > 50%; IC50 [13]: 1.8 µM; inhibition [20]: > 50%; inhibition [14]: Active; IC50 [15]: 37 µM; inhibition [21]: Active; inhibition [22]: > 50%; inhibition [23]: > 50%; Time [16]: 0.15 h; inhibition [24]: > 50%; Activity [25]: Active; inhibition [26]: > 50%
CC(C)n1cnc2c(NCc3cccc(C(F)(F)F)c3)nc(NCCN)nc21 | 5.23 µM | 0.58 µM | 
CC(C1CC1)n1cnc2c(OCc3cccc(C(F)(F)F)c3)nc(NCCN(C)C)nc21 (centres undefined) | inactive | inactive | 
